Measured values published in ChEMBL document CHEMBL1147571, “Synthesis and biological evaluation of benzamides and benzamidines: structural requirement of a pyrimidine ring for inhibition of EGFR tyrosine kinase” (Bioorg Med Chem Lett, 2004).

tested on: A-431; experiment: Cytotoxic effect on A431 human epidermoid carcinoma cells; format: functional, cell-based
Summary of the method: (§1)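 A431 human epidermoid carcinoma cells exposed to compounds up to 1.0 mM and scored for cell growth inhibition. The IC50 is the compound concentration giving 50% growth inhibition. Where 50% inhibition was not reached at 1.0 mM, that is recorded instead of a value.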

**Q.** For `COc1cc2c(cc1OC)C(Nc1cccc(Cl)c1)=NC(C)(C)N2`, which IC50 is on record?
**A.** 200 µM

**Q.** With `COc1cc(N)c(C(=O)Nc2cccc(Br)c2)cc1OC` as the compound, how does the IC50 read?
**A.** 340 µM

**Q.** For `COc1cc(N)c(C(=N)Nc2ccc(F)c(Cl)c2)cc1OC`, which IC50 is on record?
**A.** 200 µM

**Q.** For `COc1cccc(NC(=O)c2cc(OC)c(OC)cc2N)c1`, which IC50 is on record?
**A.** 200 µM

**Q.** How did the IC50 turn out when `COc1cccc(NC(=N)c2cc(OC)c(OC)cc2N)c1` was run?
**A.** 340 µM

**Q.** `COc1cc(N)c(C(=N)Nc2cccc(Br)c2)cc1OC` was tested. Which IC50 did it give?
**A.** 300 µM

**Q.** How did the IC50 turn out when `COc1cccc(NC2=NC(C)(C)Nc3cc(OC)c(OC)cc32)c1` was run?
**A.** 320 µM

**Q.** `COc1cc2c(cc1OC)C(Nc1cccc(Br)c1)=NC(C)(C)N2` was tested. Which IC50 did it give?
**A.** 130 µM

**Q.** For `COc1cc(N)c(C(=O)Nc2cccc(C(F)(F)F)c2)cc1OC`, which IC50 is on record?
**A.** 470 µM

**Q.** How did the IC50 turn out when `COc1cc(N)c(C(=N)Nc2cccc(Cl)c2)cc1OC` was run?
**A.** 460 µM

**Q.** For `COc1cc2c(cc1OC)C(Nc1ccc(F)c(Cl)c1)=NC(C)(C)N2`, which IC50 is on record?
**A.** 90 µM

tested on: A-431; experiment: Cytotoxic effect on A431 human epidermoid carcinoma cells (No response to 1 mM); format: functional, cell-based; summary of the method: as §1

**Q.** With `COc1cc(N)c(C(=O)Nc2cccnc2)cc1OC` as the compound, how does the IC50 read?
**A.** > 1000 µM

**Q.** With `COc1cc(N)c(C(=O)NC(C)c2ccccc2)cc1OC` (configuration not stated) as the compound, how does the IC50 read?
**A.** > 1000 µM

**Q.** Which IC50 does the source give for `COc1cc(N)c(C(=O)Nc2ccc(F)c(Cl)c2)cc1OC` here?
**A.** > 1000 µM

**Q.** With `COc1cc(N)c(C(=O)NC2CCCCC2)cc1OC` as the compound, how does the IC50 read?
**A.** > 1000 µM

**Q.** How did the IC50 turn out when `COc1cc(N)c(C(=O)Nc2ccccn2)cc1OC` was run?
**A.** > 1000 µM

**Q.** Which IC50 does the source give for `COc1cc(N)c(C(=O)Nc2ccncc2)cc1OC` here?
**A.** > 1000 µM
